Experimental data from ChEMBL document CHEMBL1806486, “Discovery and evaluation of 3-phenyl-1H-5-pyrazolylamine-based derivatives as potent, selective and efficacious inhibitors of FMS-like tyrosine kinase-3 (FLT3)” (Bioorg Med Chem, 2011).

Tests used:
Aurora kinase A = target: T1, Aurora kinase A (Homo sapiens, UniProt O14965); assay: Inhibition of recombinant GST-tagged Aurora A expressed in Sf9 insect cells after 90 mins by Kinase-Glo assay
T1 sequence (O14965 whole entry): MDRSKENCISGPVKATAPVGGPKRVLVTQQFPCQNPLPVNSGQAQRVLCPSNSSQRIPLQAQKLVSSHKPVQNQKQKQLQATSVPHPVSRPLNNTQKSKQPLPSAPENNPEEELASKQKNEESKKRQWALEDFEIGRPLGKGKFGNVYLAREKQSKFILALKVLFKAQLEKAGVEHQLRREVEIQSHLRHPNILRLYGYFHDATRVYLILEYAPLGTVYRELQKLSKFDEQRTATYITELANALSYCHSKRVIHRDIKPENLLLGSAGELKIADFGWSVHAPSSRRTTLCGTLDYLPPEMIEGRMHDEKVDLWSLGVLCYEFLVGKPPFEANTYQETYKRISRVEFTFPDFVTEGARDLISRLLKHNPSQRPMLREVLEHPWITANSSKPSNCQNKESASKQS
Outline: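 GST-Aurora A kinase domain (S123–S401, 150 ng) from Sf9 cells. Buffer was 50 mM Tris-HCl pH 7.4 with 10 mM NaCl, 10 mM MgCl2, 0.01% BSA and 1 mM DTT. Kinase-Glo Plus was added for 20 min at 25 °C before the luminescence read.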

[1] = target: T2, Vascular endothelial growth factor receptor 2 (Homo sapiens, UniProt P35968); assay: Inhibition of recombinant GST-tagged VEGFR2 expressed in Sf9 insect cells after 120 mins by Kinase-Glo assay; assay type: cell-based
[2] = target: T3, Vascular endothelial growth factor receptor 1 (Homo sapiens, UniProt P17948); assay: Inhibition of recombinant GST-tagged VEGFR1 expressed in Sf9 insect cells after 120 mins by Kinase-Glo assay
Outline: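 GST-VEGFR1 (R781–I1338) or GST-VEGFR2 (V789–V1356) kinase domain, 50–100 ng, from Sf9 cells. Read-out was Kinase-Glo Plus luminescence.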

MOLM-13 = assay: Antiproliferation activity against human MOLM13 cells expressing FLT3 mutation assessed as cell viability after 72 hrs by MTS method; assay type: functional; conditions: MOLM-13, 72 h
[3] = target: T4, Receptor-type tyrosine-protein kinase FLT3 (Homo sapiens, UniProt P36888); assay: Inhibition of GST-tagged FLT3 expressing wild type kinase domain expressed in Sf9 insect cells after 4 hrs by Kinase-Glo assay
T4 sequence (P36888 whole entry): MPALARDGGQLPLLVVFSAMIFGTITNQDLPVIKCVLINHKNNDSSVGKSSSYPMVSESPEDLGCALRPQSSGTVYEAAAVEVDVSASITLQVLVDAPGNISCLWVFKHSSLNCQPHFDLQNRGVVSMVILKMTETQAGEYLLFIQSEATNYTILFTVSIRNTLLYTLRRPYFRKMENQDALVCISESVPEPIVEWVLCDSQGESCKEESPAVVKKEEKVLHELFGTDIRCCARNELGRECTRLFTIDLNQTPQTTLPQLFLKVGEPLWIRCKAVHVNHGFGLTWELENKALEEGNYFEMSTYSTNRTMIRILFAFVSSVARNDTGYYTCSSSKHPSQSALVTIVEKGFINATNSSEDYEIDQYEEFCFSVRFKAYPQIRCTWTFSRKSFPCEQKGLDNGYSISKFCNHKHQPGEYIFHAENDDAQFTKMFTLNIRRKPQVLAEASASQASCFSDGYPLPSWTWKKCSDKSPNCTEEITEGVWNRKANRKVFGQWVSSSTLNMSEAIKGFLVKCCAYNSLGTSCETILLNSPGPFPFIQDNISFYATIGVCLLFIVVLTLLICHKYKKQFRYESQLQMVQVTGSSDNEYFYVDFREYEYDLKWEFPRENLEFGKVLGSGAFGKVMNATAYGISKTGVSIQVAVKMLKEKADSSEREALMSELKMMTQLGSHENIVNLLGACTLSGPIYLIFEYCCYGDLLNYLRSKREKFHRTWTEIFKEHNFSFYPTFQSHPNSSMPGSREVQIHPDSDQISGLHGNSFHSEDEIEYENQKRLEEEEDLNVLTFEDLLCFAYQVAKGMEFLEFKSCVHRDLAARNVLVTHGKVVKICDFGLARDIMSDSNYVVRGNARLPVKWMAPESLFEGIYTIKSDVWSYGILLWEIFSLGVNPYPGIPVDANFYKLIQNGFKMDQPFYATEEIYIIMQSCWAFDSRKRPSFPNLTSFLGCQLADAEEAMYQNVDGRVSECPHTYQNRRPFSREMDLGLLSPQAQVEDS

[4] = Ratio GI50 for human MOLM13 cells to IC50 for GST-tagged FLT3 expressing wild type kinase domain; assay type: functional, MOLM-13
[5] = target: T3, Vascular endothelial growth factor receptor 1; assay: Inhibition of recombinant GST-tagged VEGFR1 expressed in Sf9 insect cells at 1 uM after 120 mins by Kinase-Glo assay
[6] = target: T2, Vascular endothelial growth factor receptor 2; assay: Inhibition of recombinant GST-tagged VEGFR2 expressed in Sf9 insect cells at 1 uM after 120 mins by Kinase-Glo assay
MV4-11 = assay: Antiproliferation activity against FLT3/ITD harboring human MV4-11 cells after 72 hrs by MTS method; assay type: functional; conditions: MV4-11, 72 h
[7] = Antiproliferation activity against human RS4:11 cells expressing wild type FLT3 after 72 hrs by MTS method; assay type: functional; conditions: RS4-11, 72 h
K562 = assay: Antiproliferation activity against human K562 cells expressing wild type BCR/ABL after 72 hrs by MTS method; assay type: functional; conditions: K562, 72 h
U-937 = assay: Antiproliferation activity against human FLT3 gene-deficient U937 cells after 72 hrs by MTS method; assay type: functional; conditions: U-937, 72 h
MOLT-4 = assay: Antiproliferation activity against human MOLT4 after 72 hrs by MTS method; assay type: functional; conditions: MOLT-4, 72 h

T3 sequence (P17948 whole entry, the tested form may be a part): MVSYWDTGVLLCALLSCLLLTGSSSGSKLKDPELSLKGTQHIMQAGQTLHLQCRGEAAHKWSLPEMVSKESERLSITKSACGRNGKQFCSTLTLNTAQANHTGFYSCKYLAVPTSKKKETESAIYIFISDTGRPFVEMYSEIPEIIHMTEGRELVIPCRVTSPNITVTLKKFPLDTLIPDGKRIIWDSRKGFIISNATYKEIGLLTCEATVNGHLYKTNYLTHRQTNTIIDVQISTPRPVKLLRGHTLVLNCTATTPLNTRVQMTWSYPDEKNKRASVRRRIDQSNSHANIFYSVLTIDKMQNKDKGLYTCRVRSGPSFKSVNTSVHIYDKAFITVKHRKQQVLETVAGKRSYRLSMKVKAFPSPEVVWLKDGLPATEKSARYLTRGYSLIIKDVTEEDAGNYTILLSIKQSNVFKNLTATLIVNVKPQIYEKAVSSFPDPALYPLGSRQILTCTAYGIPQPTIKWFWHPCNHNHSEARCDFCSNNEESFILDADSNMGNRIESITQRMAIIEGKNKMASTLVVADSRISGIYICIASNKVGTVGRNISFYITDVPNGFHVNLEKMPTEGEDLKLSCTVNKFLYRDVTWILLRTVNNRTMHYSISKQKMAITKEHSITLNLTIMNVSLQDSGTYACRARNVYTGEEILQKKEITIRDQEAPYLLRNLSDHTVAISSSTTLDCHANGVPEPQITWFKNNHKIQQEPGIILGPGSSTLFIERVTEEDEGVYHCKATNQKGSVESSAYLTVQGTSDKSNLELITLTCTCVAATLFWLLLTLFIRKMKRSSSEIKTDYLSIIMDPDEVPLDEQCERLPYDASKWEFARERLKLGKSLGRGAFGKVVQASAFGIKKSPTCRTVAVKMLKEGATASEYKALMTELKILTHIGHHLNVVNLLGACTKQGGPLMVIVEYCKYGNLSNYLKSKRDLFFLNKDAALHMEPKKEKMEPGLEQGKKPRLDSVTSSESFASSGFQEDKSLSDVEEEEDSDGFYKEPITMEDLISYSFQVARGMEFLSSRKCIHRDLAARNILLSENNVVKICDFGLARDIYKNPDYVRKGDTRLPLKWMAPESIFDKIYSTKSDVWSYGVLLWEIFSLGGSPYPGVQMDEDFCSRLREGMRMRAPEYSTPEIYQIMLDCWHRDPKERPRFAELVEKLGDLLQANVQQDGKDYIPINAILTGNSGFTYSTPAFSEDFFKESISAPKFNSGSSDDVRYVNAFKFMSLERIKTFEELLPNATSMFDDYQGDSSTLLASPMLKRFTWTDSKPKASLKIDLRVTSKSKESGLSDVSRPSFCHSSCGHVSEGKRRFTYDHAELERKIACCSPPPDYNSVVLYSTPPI
T2 sequence (P35968 whole entry): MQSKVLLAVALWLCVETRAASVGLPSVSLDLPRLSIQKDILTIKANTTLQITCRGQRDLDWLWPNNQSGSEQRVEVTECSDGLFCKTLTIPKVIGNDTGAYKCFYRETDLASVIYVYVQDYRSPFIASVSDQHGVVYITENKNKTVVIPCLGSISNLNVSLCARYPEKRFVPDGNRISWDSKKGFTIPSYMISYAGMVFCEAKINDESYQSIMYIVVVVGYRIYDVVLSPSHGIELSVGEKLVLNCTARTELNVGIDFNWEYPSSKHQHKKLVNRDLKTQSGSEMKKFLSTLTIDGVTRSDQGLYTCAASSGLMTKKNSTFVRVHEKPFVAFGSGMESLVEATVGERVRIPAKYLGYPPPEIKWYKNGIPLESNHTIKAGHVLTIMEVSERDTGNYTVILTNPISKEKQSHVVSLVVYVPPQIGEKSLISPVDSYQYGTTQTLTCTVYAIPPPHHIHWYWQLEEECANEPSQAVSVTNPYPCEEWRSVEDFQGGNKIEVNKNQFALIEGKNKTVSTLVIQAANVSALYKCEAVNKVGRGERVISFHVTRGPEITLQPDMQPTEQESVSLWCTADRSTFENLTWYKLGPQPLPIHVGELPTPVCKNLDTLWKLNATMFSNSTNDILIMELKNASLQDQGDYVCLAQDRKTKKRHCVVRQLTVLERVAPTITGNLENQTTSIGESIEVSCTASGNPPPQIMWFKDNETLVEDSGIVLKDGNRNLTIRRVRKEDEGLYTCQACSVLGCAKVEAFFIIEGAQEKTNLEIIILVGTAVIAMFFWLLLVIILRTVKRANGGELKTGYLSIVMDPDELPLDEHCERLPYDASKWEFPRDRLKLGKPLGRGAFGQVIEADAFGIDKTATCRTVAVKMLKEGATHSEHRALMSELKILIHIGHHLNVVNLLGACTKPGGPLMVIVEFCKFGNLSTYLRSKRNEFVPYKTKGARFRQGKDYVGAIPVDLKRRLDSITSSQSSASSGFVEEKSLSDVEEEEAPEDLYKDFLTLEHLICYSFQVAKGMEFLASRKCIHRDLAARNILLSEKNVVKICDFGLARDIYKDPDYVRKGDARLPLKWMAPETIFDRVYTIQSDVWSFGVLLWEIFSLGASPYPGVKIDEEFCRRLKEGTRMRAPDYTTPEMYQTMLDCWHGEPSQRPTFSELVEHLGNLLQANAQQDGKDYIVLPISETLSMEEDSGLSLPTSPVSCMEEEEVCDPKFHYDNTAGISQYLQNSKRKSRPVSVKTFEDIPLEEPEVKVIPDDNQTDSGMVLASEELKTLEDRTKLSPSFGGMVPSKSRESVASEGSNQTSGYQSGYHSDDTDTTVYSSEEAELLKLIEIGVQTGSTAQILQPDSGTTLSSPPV

Row | Structure (SMILES) | IC50 (Aurora kinase A) [nM] | IC50 [1] [nM] | IC50 [2] [nM] | GI50 (MOLM-13) [nM] | IC50 [3] [nM] | Ratio [4] | inhibition [5] [%] | inhibition [6] [%] | GI50 (MV4-11) [nM] | GI50 [7] [nM] | GI50 (K562) [nM] | GI50 (U-937) [nM] | GI50 (MOLT-4) [nM]
1 | Cc1nc(Nc2cc(-c3cccc(NS(=O)(=O)c4ccccc4)c3)n[nH]2)cc(N2CCC(O)CC2)n1 | 540 | > 1000 | > 1000 | 120 | 10 | 12 | – | – | – | – | – | – | –
2 | O=C(Nc1cc(-c2cccc(NS(=O)(=O)c3ccccc3)c2)n[nH]1)c1ccc(CN2CCOCC2)cc1 | 220 | 560 | – | 67 | 350 | – | 52 | – | – | – | – | – | –
3 | Cc1nc(NCCN(C)C)cc(Nc2cc(-c3cccc(NS(=O)(=O)c4ccccc4)c3)n[nH]2)n1 | > 1000 | – | > 1000 | 180 | 71 | – | – | 55 | – | – | – | – | –
4 | Cc1ccc(F)c(NC(=O)Nc2ccc(-c3cccc4[nH]nc(N)c34)cc2)c1 [LINIFANIB] | – | – | – | – | – | – | – | – | 40 | 9200 | > 20000 | 19000 | 6700
